Screening data as filed in PubChem BioAssay.
LMPTP inh – blocks human LMPTP phosphatase; P24666; recombinant LMPTP-A, OMFP fluorogenic substrate, fluorescence intensity; inhibition, % at 20 µM; 360,000 compounds, 0.22% hits;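 active means compounds that cut the enzyme signal by at least half of the control window in the single-dose screen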;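 further: plate controls were DMSO wells with enzyme plus substrate for no effect and substrate without enzyme for full effect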
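Buffer or medium: Bis-Tris pH 6.0, DTT, detergent; Assay system: LMPTP-A enzyme; Quantity: 0.625 nM enzyme; Detection: endpoint fluorescence intensity; Times: 50 min dark incubation at room temperature; Controls: substrate-only low control, DMSO enzyme-plus-substrate high control; Doses: single 20 µM dose; Read-out: percent inhibition versus substrate-only and uninhibited controls; Reagent: 400 µM OMFP.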
Scp1 inh – Scp-1 (human) phosphatase inhibition; Q9GZU7; Recombinant Scp1, phosphopeptide, malachite green phosphate absorbance; inhibition, % at 20 µM; 340,000 compounds, 0.88% hits; AID 493091;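 active means inhibition above about 50% at 20 µM, limit read from the data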;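 further: plate controls were DMSO wells with enzyme for no effect and wells lacking enzyme for full effect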
Target sequence (Q9GZU7 76-261 limits assumed): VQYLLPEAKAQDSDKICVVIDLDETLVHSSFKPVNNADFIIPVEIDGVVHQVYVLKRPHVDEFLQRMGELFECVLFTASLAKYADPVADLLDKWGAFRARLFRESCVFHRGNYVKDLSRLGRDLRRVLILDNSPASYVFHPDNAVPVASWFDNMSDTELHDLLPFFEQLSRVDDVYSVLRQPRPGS
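System: truncated SCP-1 phosphatase (76-261aa); medium: Tris acetate buffer pH 5.5 with MgCl2 and Tween-20; incubation: 45 min room-temperature reaction, 5 min colour, 30 min stabiliser; compound: single 20 µM dose, 1% DMSO; reagent: Phosphorylated 17-residue peptide substrate; read-out: % inhibition at 20 µM; technique: colorimetric free-phosphate detection, absorbance 630 nm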
STEP block – STEP (human) phosphatase inhibition; P54829; recombinant STEP, OMFP fluorogenic substrate, fluorescence; inhibition, % at 20 µM; 360,000 compounds, 0.25% hits; AID 588621;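 active means inhibition at 20 µM, scaled per plate between control wells, above about 37%, limit read from the data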;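 further: 0% = DMSO with enzyme and substrate and 100% = substrate only without enzyme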
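material = STEP tyrosine phosphatase | reagent = fluorogenic phosphatase substrate OMFP at 25 µM final | doses = single compound dose of 20 µM, 1% DMSO final | schedule = 20 min reaction, room temperature, in the dark | measured by = fluorescence, 480/540 nm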
PP5 inh – blocks human protein phosphatase 5 activity; inhibition, % at 6.7 µM; P53041; purified PP5c, OMFP substrate fluorescence; 320,000 compounds, 0.18% hits;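 active means inhibition above the campaign's mean inhibition across all tested compounds plus 3 SD, cut at about 9.5% in these data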;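 further: 0% = DMSO only and 100% = 100 µM cantharidin control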
PP1 counter – PP1-alpha (human) inhibition in PP5 counter-screen | AID 2235 | purified PP1alpha, OMFP fluorescence | inhibition, % at 6.7 µM | P62136 | 320,000 compounds, 0.9% hits;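 active means inhibition above the mean inhibition of all tested compounds plus 3 SD, computed separately for each screening campaign, cut at about 15% in these data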
Target sequence (P62136 whole entry, looked up): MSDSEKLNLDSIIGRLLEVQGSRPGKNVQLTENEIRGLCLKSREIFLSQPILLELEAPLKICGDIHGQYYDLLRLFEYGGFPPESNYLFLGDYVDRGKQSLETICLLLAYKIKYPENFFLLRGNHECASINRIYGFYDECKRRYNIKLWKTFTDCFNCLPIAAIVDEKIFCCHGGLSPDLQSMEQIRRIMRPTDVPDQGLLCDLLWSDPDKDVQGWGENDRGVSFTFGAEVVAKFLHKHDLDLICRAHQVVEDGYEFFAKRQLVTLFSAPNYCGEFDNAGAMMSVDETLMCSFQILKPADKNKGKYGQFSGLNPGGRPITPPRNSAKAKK
The depositor's hits bear a star; . = no result given. An excerpt weighted towards active compounds, which were near 1.9% of everything screened.

SMILES	LMPTP inh	Scp1 inh	STEP block	PP5 inh	PP1 counter
Cc1ccc(S(=O)(=O)CC(=O)Nc2ccc(S(=O)(=O)Nc3ccccn3)cc2)cc1	0	-5	-3	0	4
COc1ccccc1-c1oc2ccccc2c1C#CC1(N)CCCCC1	2	4	-3	2	13
COc1ccc(CCN2C(=O)CCC3=C2CCCC3=O)cc1OC	-1	.	0	.	.
O=c1c(-c2nnc(SCc3ccc(Cl)cc3Cl)o2)cccn1Cc1ccccc1	9	3	1	-2	16*
CSc1ccccc1NC(=O)Cn1c(-c2cscn2)nc2ccccc21	0	-6	0	-1	-2
O=C(O)c1cc(O)c2c(c1)C(=O)c1cccc(O)c1C2=O	10	65*	13	-1	3
COc1ccc(N=Cc2cc(Cc3ccccc3Cl)cc([N+](=O)[O-])c2O)cc1OC	1	67*	0	1	0
N#C/C(=C(O)\C=C\c1ccccc1)c1nc2ccccc2[nH]1	2	-14	5	3	16*
CCN(c1ccccc1)S(=O)(=O)c1ccc(C(=O)Nc2cccc(C)n2)cc1	2	50	5	6	2
C#CCOCCOCCOCCNc1nc(N2CCN(C(=O)CCCCCCCCCCNC(=O)[C@H]([C@@H](C)CC)n3cc(CCCCCN)nn3)CC2)nc(N2CCN(C(=O)CCCCCCCCCCNC(=O)[C@H](CCCCN)n3cc(CCCC(=O)O)nn3)CC2)n1	-4	29	2	3	15
C=C1c2cccc(O)c2C(O)=C2C(=O)[C@]3(O)C(O)=C(C(N)=O)C(=O)[C@@H](N(C)C)[C@@H]3[C@@H](O)[C@H]12	88*	39	25	1	50*
O=C(CNC(=O)c1ccc([N+](=O)[O-])cc1)N/N=C\c1ccc(OC(=O)c2ccccc2)cc1	2	-5	1	-1	16*
CCCNC(=O)c1ccc(N2CCC3(CC2)CC(c2cccc(Br)c2)=NO3)c(NC(=O)c2cccc(C)c2)c1	4	0	6	3	16*
O=C(COc1ccc(S(=O)(=O)N2CCCC2)cc1)NCc1ccco1	0	26	3	2	-1
c1ccc2c(c1)ncn2CCCCOc1ccc2c(c1)CCC2	5	3	1	5	16*
O=C(O)c1ccccc1C1c2ccccc2Oc2ccccc21	-1	-15	1	.	.
CCn1cc(C(=O)O)c(=O)c2cc(F)c(N3CCN(C(=S)NC(=O)c4ccccc4C)CC3)cc21	64*	-16	4	1	3
N#CC12C(=O)NC(=O)C1(C#N)C21CCCC1 (stereo not drawn)	-1	4	0	.	.
COCCCN(C(=O)c1cc2c(s1)CCC2)c1c(N)n(Cc2ccccc2)c(=O)[nH]c1=O	3	7	-2	-1	2
O=C(O)c1ccc(-c2ccc(/C=N/Nc3ccc([N+](=O)[O-])cc3)o2)cc1	14	85*	-23	3	3
C#CCOCCOCCOCCNc1nc(N2CCN(C(=O)[C@H](C)n3cc(CCCN=C(N)N)nn3)CC2)nc(N2CCN(C(=O)[C@H](C)n3cc(CCCN=C(N)N)nn3)CC2)n1	22	-11	2	3	6
CO[C@@]1(NC(=O)CSCC#N)C(=O)N2C(C(=O)O)=C(CSc3nnnn3C)CS[C@@H]21	-2	65*	3	-3	-3
O=C(O)c1[nH]c2ccccc2c1C(c1cc(Cl)cc([N+](=O)[O-])c1O)c1c(C(=O)O)[nH]c2ccccc12	1	-2	-5	1	15*
O=c1c(N=Nc2ccccc2)c[nH]n1-c1ccccc1	0	.	-2	.	.
CCn1cc(C(=O)O)c(=O)c2cc(F)c(N3CCN(C(=S)NC(=O)c4ccccc4)CC3)cc21	66*	-16	0	3	5
SMILES	LMPTP inh	Scp1 inh	STEP block	PP5 inh	PP1 counter
O=C(c1ccc(-c2ccc(Cl)cc2)o1)N1CCN(c2ccc([N+](=O)[O-])cc2Cl)CC1	3	-8	2	0	16*
O=c1c2cc(Cl)ccc2nc(-c2ccc(Cl)c(Cl)c2)n1O	54*	-2	4	1	-2
COc1ccccc1CNC(=O)CN(C)S(=O)(=O)c1ccc2c(c1)c(=O)n(C)c(=O)n2C	-1	5	0	-4	-5
CNC(=S)N/N=C/c1ccc(-c2ccc(C(=O)O)cc2)o1	2	52*	4	2	1
O=C/C=C/c1coc2ccc3ccccc3c2c1=O	.	103*	.	-1	-3
COC(=O)c1cccc(N2C(=O)c3cccnc3C2=O)c1	-1	-2	-5	0	-4
CC(=O)c1c(O)c(C)c(O)c2c1OC1=CC(=O)C(C(C)=O)C(=O)[C@@]12C (stereo partly drawn)	-2	4	-4	.	.
O=C(NCC(=O)N(c1ccc(Cl)cc1)C(C(=O)NC1CCCC1)c1cccnc1)c1ccco1 (stereo not drawn)	0	-4	-2	0	-3
CCCCCCCCC(=O)N/N=C/c1cccc(Br)c1	3	-1	0	-1	1
CCOC(=O)c1cccc(NC(=O)/C(=C\c2ccccc2)NC(=O)c2ccccc2Cl)c1	0	13	-2	2	17*
NC(=S)n1[nH]c(-c2ccc([N+](=O)[O-])cc2)c(N=Nc2cccc([N+](=O)[O-])c2)c1=O	58*	74*	22	.	.
Cc1c(CC(=O)O)c(=O)oc2c(C)c(OCc3c(F)cccc3Cl)ccc12	0	-23	5	.	.
O=C(O)c1ccc(N/N=C/C=C/c2ccc([N+](=O)[O-])o2)cc1	20	58*	43*	8	5
Cc1nc2c(C(=O)NCCc3ccccc3Cl)c[nH]n2c(=O)c1Cl	-1	9	-3	3	17*
CN(Cc1ccc(F)cc1)C(=O)c1cc(COc2ccc(-n3cncn3)cc2)on1	2	-10	0	.	.
Cc1ccc(Cn2cc(/C=N/Nc3ccc([N+](=O)[O-])cn3)c3ccccc32)cc1	3	2	1	2	10
CC1CCc2c(sc(NC(=O)CSc3nnc(-c4ccccc4)o3)c2C#N)C1 (stereo not drawn)	65*	1	2	-1	1
CC(CN(C)Cc1nc(Cc2cccc(C(F)(F)F)c2)no1)CN1CCCC1 (stereo not drawn)	1	-6	-1	1	-1
O=C(O)c1ccccc1N=Nc1c(O)[nH]c2ccc([N+](=O)[O-])cc12	21	81*	46*	-1	1
CCn1cc(C(=O)NCc2ccccc2)c(=O)c2cc(F)c(N3CCN(C(=O)c4ccco4)CC3)cc21	6	4	2	3	1
COc1cc(OC)cc(-c2cc3ncccc3cn2)c1	0	-2	2	0	-2
CC1CCCN(S(=O)(=O)c2ccc(C(=O)Nc3nnc(-c4ccco4)o3)cc2)C1 (stereo not drawn)	1	-9	17	4	17*
O=[N+]([O-])c1cccc2c(S(=O)(=O)N3CCOCC3)cccc12	21	32	59*	4	-8
O=C(O)COc1ccc(/C=C2/SC(=S)N(Cc3ccccc3)C2=O)cc1	4	-6	3	2	15*
